From ChEMBL document CHEMBL4350999, “Enhanced tumor retention of NTSR1-targeted agents by employing a hydrophilic cysteine cathepsin inhibitor” (Eur J Med Chem, 2019)

Assays:
[1] = Drug uptake in liver of SCID mouse xenografted with human HT-29 cells at 0.37 MBq/mouse, iv measured at 4 hrs using 177Lu labelled compound by gamma counter analysis; format: ADME, organism-based; conditions: in vivo
Procedure, shortened: (§1)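 Female SCID mice (5 weeks) bore s.c. flank xenografts of HT-29 cells (5 × 10^6 in Matrigel), used at about 80 mm3 (two weeks) and randomized. Each mouse received 10 μCi (0.37 MBq) of HPLC-purified 177Lu-conjugate via tail vein. Tissues were excised, weighed and gamma-counted, expressed as %ID/g; mean ± SD, n = 5.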

[2] = Drug excretion in SCID mouse xenografted with human HT-29 cells at 0.37 MBq/mouse, iv measured after 72 hrs using 177Lu labelled compound; format: ADME, organism-based; conditions: in vivo
Procedure, shortened: (§2)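 Female SCID mice bearing s.c. flank HT-29 xenografts (5 × 10^6 cells in Matrigel, ~80 mm3). Given 10 μCi (0.37 MBq) 177Lu conjugate i.v. by tail vein; groups sacrificed at 4, 24, 72 h. Tissues weighed and gamma-counted as %ID/g, excretion as %ID; n = 5, mean ± SD. Blocking arms: colchicine 1 mg/kg i.p. beforehand, or D-lysine 40 mg/kg co-injected.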

[3] = Drug uptake in lung of SCID mouse xenografted with human HT-29 cells at 0.37 MBq/mouse, iv measured at 72 hrs using 177Lu labelled compound by gamma counter analysis; format: ADME, organism-based; conditions: in vivo; procedure, shortened: as §1
[4] = Drug uptake in pancreas of SCID mouse xenografted with human HT-29 cells at 0.37 MBq/mouse, iv measured at 72 hrs using 177Lu labelled compound by gamma counter analysis; format: ADME, organism-based; conditions: in vivo; procedure, shortened: as §1
[5] = Drug uptake in kidney of SCID mouse xenografted with human HT-29 cells at 0.37 MBq/mouse, iv measured at 24 hrs using 177Lu labelled compound by gamma counter analysis; format: ADME, organism-based; conditions: in vivo; procedure, shortened: as §1
[6] = Drug uptake in spleen of SCID mouse xenografted with human HT-29 cells at 0.37 MBq/mouse, iv measured at 4 hrs using 177Lu labelled compound by gamma counter analysis; format: ADME, organism-based; conditions: in vivo
Procedure, shortened: (§3)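 Female SCID mice (5 weeks old) received s.c. flank HT-29 cells (5 × 10^6 in Matrigel). At ~80 mm3, two weeks later, mice were randomized and given 10 μCi (0.37 MBq) of purified 177Lu conjugate i.v. by tail vein. Mice were killed at 4, 24 or 72 h. Tissues were weighed and gamma counted as %ID/g, mean ± SD, n = 5. Tumor-to-tissue ratios were calculated.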

[7] = Drug uptake in lung of SCID mouse xenografted with human HT-29 cells at 0.37 MBq/mouse, iv measured at 24 hrs using 177Lu labelled compound by gamma counter analysis; format: ADME, organism-based; conditions: in vivo; procedure, shortened: as §1
[8] = Drug uptake in brain of SCID mouse xenografted with human HT-29 cells at 0.37 MBq/mouse, iv measured at 72 hrs using 177Lu labelled compound by gamma counter analysis; format: ADME, organism-based; conditions: in vivo; procedure, shortened: as §1
[9] = Drug uptake in blood of SCID mouse xenografted with human HT-29 cells at 0.37 MBq/mouse, iv measured at 24 hrs using 177Lu labelled compound by gamma counter analysis; format: ADME, organism-based; conditions: in vivo; procedure, shortened: as §2
[10] = Drug uptake in muscle of SCID mouse xenografted with human HT-29 cells at 0.37 MBq/mouse, iv measured at 24 hrs using 177Lu labelled compound by gamma counter analysis; format: ADME, organism-based, Muscle tissue; conditions: in vivo; procedure, shortened: as §1
[11] = Drug uptake in small intestine of SCID mouse xenografted with human HT-29 cells at 0.37 MBq/mouse, iv measured at 24 hrs using 177Lu labelled compound by gamma counter analysis; format: ADME, organism-based; conditions: in vivo; procedure, shortened: as §1
[12] = Drug uptake in stomach of SCID mouse xenografted with human HT-29 cells at 0.37 MBq/mouse, iv measured at 4 hrs using 177Lu labelled compound by gamma counter analysis; format: ADME, organism-based; conditions: in vivo; procedure, shortened: as §3
[13] = Drug uptake in heart of SCID mouse xenografted with human HT-29 cells at 0.37 MBq/mouse, iv measured at 4 hrs using 177Lu labelled compound by gamma counter analysis; format: ADME, organism-based; conditions: in vivo; procedure, shortened: as §1
[14] = Drug uptake in SCID mouse xenografted with human HT-29 cells assessed as tumour retention at 0.37 MBq/mouse, iv measured at 24 hrs using 177Lu labelled compound by gamma counter analysis; format: ADME, organism-based; conditions: in vivo; procedure, shortened: as §2
[15] = Drug uptake in large intestine of SCID mouse xenografted with human HT-29 cells at 0.37 MBq/mouse, iv measured at 24 hrs using 177Lu labelled compound by gamma counter analysis; format: ADME, organism-based; conditions: in vivo; procedure, shortened: as §1
[16] = Drug uptake in brain of SCID mouse xenografted with human HT-29 cells at 0.37 MBq/mouse, iv measured at 24 hrs using 177Lu labelled compound by gamma counter analysis; format: ADME, organism-based; conditions: in vivo; procedure, shortened: as §1
[17] = 1-Octanol-PBS buffer distribution coefficient, log D of natEu labelled compound at pH 7.4 by time resolved fluorescence analysis; format: physicochemical
Procedure, shortened: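 natEu-labelled conjugate (300 μg) in 0.2 mL PBS pH 7.4 partitioned against 0.2 mL 1-octanol; 100 μL aliquots from each layer dried under vacuum and taken up in water. Time-resolved fluorescence read at 590 nm with 380 nm excitation, and LogD7.4 calculated from the two layers.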

[18] = Stability of 177Lu labelled compound in human serum assessed as parent compound remaining at 37 degC after 1 hr RP-HPLC analysis; format: ADME, cell-free; conditions: read-out: Stability
Procedure, shortened: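 Radioconjugate (1.5 mCi, 55.5 MBq) was incubated in 300 μL human serum at 37 °C. At 1, 3 and 24 h, acetonitrile was added and samples were spun at 12,000×g for 5 min. Supernatant was dried under nitrogen, reconstituted in water and analyzed by radio-HPLC.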

[19] = biological target: Neurotensin receptor type 1 (Homo sapiens, UniProt P30989); assay: Displacement of [177Lu] DOTA-beta-ala-[N-alpha-Me8, Dmt11, Tle12] NT6-13 from neurotensin receptor in human HT-29 cells incubated for 45 mins by gamma counter analysis; format: cell-based
Sequence of Neurotensin receptor type 1 (P30989 whole entry): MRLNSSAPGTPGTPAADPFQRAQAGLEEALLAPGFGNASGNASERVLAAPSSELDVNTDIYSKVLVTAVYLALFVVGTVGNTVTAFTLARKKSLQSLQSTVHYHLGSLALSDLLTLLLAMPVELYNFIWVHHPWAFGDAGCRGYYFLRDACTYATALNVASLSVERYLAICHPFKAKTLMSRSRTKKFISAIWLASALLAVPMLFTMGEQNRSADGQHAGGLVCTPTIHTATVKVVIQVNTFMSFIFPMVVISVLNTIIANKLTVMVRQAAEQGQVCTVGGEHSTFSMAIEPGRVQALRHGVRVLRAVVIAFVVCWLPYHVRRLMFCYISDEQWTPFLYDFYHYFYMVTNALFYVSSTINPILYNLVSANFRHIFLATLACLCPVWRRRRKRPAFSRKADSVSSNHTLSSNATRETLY
Procedure, shortened: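 HT-29 cells (~1 × 10^6) in McCoy's 5A with HEPES and 2 mg/mL BSA, pH 7.4. Incubated 45 min at 37 °C with 177Lu-N1 (100,000 cpm) plus conjugate at 5 nM–1 μM. Cells washed, bound activity gamma-counted, IC50 obtained by nonlinear regression; biological triplicate.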

[20] = Drug uptake in membrane of human HT-29 cells measured after 240 mins using 177Lu labelled compound by gamma counter method relative to control; format: ADME, cell-based; conditions: ht-29, 4 h
Procedure, shortened: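 HT-29 cells (~1 × 10^6 in 1 mL medium) were incubated with 177Lu-conjugate (100,000 cpm) at 37 °C and sampled at 15–240 min. After medium washes, surface-bound activity was stripped with pH 2.8 glycine-HCl/NaCl buffer, and the internalized fraction was taken from the 1% SDS lysate. Fractions were gamma-counted as % of total added activity; mean ± SD, n = 3.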

[21] = Ratio of drug uptake in SCID mouse xenograted with human HT-29 cells assessed as tumour retention to drug uptake in pancreas of SCID mouse xenografted with human HT-29 cells measured after 4 hrs using 177Lu labelled compound; format: ADME, tissue-based, Tumor/Pancreas; procedure, shortened: as §3

Compound | Drug uptake [1] | Drug excretion [2] | Drug uptake [3] | Drug uptake [4] | Drug uptake [5] | Drug uptake [6] | Drug uptake [7] | Drug uptake [8] | Drug uptake [9] | Drug uptake [10] | Drug uptake [11] | Drug uptake [12] | Drug uptake [13] | Drug uptake [14] | Drug uptake [15] | Drug uptake [16] | logD [17] | remaining at 1 h [18] | IC50 [19] | Drug uptake [20] | further results
Cc1cc(O)cc(C)c1C[C@H](NC(=O)[C@@H]1CCCN1C(=O)[C@H](CCCNC(=N)N)NC(=O)[C@H](CCCNC(=N)N)N(C)C(=O)[C@@H]1CCCN1C(=O)[C@H](CCCCN)NC(=O)[C@@H](CO)NC(=O)[C@@H](CO)NC(=O)[C@@H](CO)NC(=O)[C@H](Cc1cn(CC(=O)N[C@H](CO)C(=O)N[C@H](CO)C(=O)N[C@H](CO)C(=O)NCC(=O)NCCCC[C@H](NC(=O)[C@H](Cc2ccccc2)NC(=O)OCc2ccccc2)C(=O)NCCc2ccccc2)nn1)NC(=O)CN1CCN(CC(=O)O)CCN(CC(=O)O)CCN(CC(=O)O)CC1)C(=O)N[C@H](C(=O)N[C@@H](CC(C)C)C(=O)O)C(C)(C)C | 9.2 % ID/g | 73 %ID | 1.2 % ID/g | 0.68 % ID/g | 55 % ID/g | 19 % ID/g | 2.2 % ID/g | 0.01 % ID/g | 0.14 % ID/g | 0.38 % ID/g | 5.6 % ID/g | 1.6 % ID/g | 1.1 % ID/g | 5.1 % ID/g | 2.6 % ID/g | 0.04 % ID/g |  |  |  |  | 
Cc1cc(O)cc(C)c1C[C@H](NC(=O)[C@@H]1CCCN1C(=O)[C@H](CCCNC(=N)N)NC(=O)[C@H](CCCNC(=N)N)N(C)C(=O)[C@@H]1CCCN1C(=O)[C@H](CCCCN)NC(=O)[C@@H](CO)NC(=O)[C@@H](CO)NC(=O)[C@@H](CO)NC(=O)[C@H](Cc1cn(CCNC(=O)[C@H](CCCNC(=N)N)NC(=O)[C@H](CC(C)C)NC(=O)CCC(=O)O)nn1)NC(=O)CN1CCN(CC(=O)O)CCN(CC(=O)O)CCN(CC(=O)O)CC1)C(=O)N[C@H](C(=O)N[C@@H](CC(C)C)C(=O)O)C(C)(C)C | 0.42 % ID/g | 91.6 %ID | 0.24 % ID/g | 0.08 % ID/g | 39 % ID/g | 1 % ID/g | 0.25 % ID/g | 0.01 % ID/g |  | 0.05 % ID/g | 1.9 % ID/g | 0.27 % ID/g | 0.13 % ID/g | 4.4 % ID/g | 0.73 % ID/g | 0.01 % ID/g | -3.71 | 84.7% | 63 nM | Not Active | 
Cc1cc(O)cc(C)c1C[C@H](NC(=O)[C@@H]1CCCN1C(=O)[C@H](CCCNC(=N)N)NC(=O)[C@H](CCCNC(=N)N)N(C)C(=O)[C@@H]1CCCN1C(=O)[C@H](CCCCN)NC(=O)[C@@H](CO)NC(=O)[C@@H](CO)NC(=O)[C@@H](CO)NC(=O)[C@H](Cc1cn(CCNC(=O)[C@H](CCCNC(=N)N)NC(=O)[C@H](CC(C)C)NC(=O)C2OC2C(=O)O)nn1)NC(=O)CN1CCN(CC(=O)O)CCN(CC(=O)O)CCN(CC(=O)O)CC1)C(=O)N[C@H](C(=O)N[C@@H](CC(C)C)C(=O)O)C(C)(C)C (stereo not given in full) | 0.78 % ID/g | 80.8 %ID | 0.3 % ID/g | 0.15 % ID/g | 80 % ID/g | 1.4 % ID/g | 0.45 % ID/g | 0.02 % ID/g | 0.01 % ID/g | 0.04 % ID/g | 3.2 % ID/g | 0.34 % ID/g | 0.14 % ID/g | 6.2 % ID/g | 1.1 % ID/g | 0.02 % ID/g | -3.69 | 93.6% | 60 nM | Not Active | Ratio [21]: 38
Cc1cc(C)c(C(=O)OCC(=O)[C@H](CCCCNC(=O)CNC(=O)[C@@H](CO)NC(=O)[C@@H](CO)NC(=O)[C@@H](CO)NC(=O)Cn2cc(C[C@H](NC(=O)CN3CCN(CC(=O)O)CCN(CC(=O)O)CCN(CC(=O)O)CC3)C(=O)N[C@H](CO)C(=O)N[C@H](CO)C(=O)N[C@H](CO)C(=O)N[C@@H](CCCCN)C(=O)N3CCC[C@H]3C(=O)N(C)[C@@H](CCCNC(=N)N)C(=O)N[C@@H](CCCNC(=N)N)C(=O)N3CCC[C@H]3C(=O)N[C@@H](Cc3c(C)cc(O)cc3C)C(=O)N[C@H](C(=O)N[C@@H](CC(C)C)C(=O)O)C(C)(C)C)nn2)NC(=O)[C@H](Cc2ccccc2)NC(=O)OCc2ccccc2)c(C)c1 | 38.6 % ID/g | 57 %ID | 5 % ID/g | 0.6 % ID/g | 62 % ID/g | 16.1 % ID/g | 6 % ID/g | 0.02 % ID/g | 0.17 % ID/g | 0.35 % ID/g | 5.5 % ID/g | 1.7 % ID/g | 1.4 % ID/g | 10 % ID/g | 2.1 % ID/g | 0.04 % ID/g | -2.1 |  |  | 2% | Ratio [21]: 9
